Test results reported in ChEMBL document CHEMBL1157378, “Role for cell density in antifungal drug resistance in Candida albicans biofilms” (2007).
≈ marks a conversion by molar mass, not a printed value.

Key:
Format in all cases: functional
Candida albicans [1] = experiment: Antimicrobial activity against Candida albicans FH1 dissociated biofilms at cell density of 10^8 cells/ml after 48 hrs by XTT assay; conditions: FH1, 48 h
Method in brief: (§1)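 Polystyrene-well biofilms (48 h, 37°C) washed, then broken up in 100 µl RPMI by scraping and aspiration. Cells used undiluted (about 2 x 10^8 cells/ml equivalent) or adjusted by A600 against a hemacytometer-calibrated yeast standard curve. Drug exposure at 37°C for 48 h (caspofungin 24 h), then XTT/menadione read at 490 nm.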

Candida albicans [2] = experiment: Antimicrobial activity against Candida albicans GDH2346 at planktonic cell density of 10^8 cells/ml after 48 hrs by XTT assay; conditions: GDH2346, 48 h
Method in brief: (§2)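 YNB-grown yeast (50 mM glucose, room temperature, shaken, to ~2 x 10^8 cells/ml) washed into MOPS-buffered RPMI 1640 with L-glutamine and set to the stated density. Exposed to twofold serial drug dilutions (1,024 to 0.0313 µg/ml) at 37°C, 48 h (caspofungin 24 h), with drug-free controls. Read-out: XTT (0.5 g/liter) plus 1 µM menadione, formazan at 490 nm.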

Candida albicans [3] = experiment: Antimicrobial activity against fluconazole-resistant Candida albicans FH5 at planktonic cell density of 10^3 cells/ml after 48 hrs by XTT assay; conditions: FH5, 48 h; method in brief: as §2
Candida albicans [4] = experiment: Antimicrobial activity against Chk1 deficient Candida albicans CHK21 at planktonic cell density of 10^8 cells/ml after 48 hrs by XTT assay; conditions: CHK21, 48 h; method in brief: as §2
Candida albicans [5] = experiment: Antimicrobial activity against Cdr1, Cdr2 and Mdr1 deficient Candida albicans DSY1050 at planktonic cell density of 10^3 cells/ml after 48 hrs by XTT assay; conditions: DSY1050, 48 h; method in brief: as §2
Candida albicans [6] = experiment: Antimicrobial activity against Candida albicans SC5314 intact biofilms after 48 hrs by XTT assay; conditions: SC5314, 48 h
Method in brief: (§3)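 Biofilm seeded at 1 x 10^6 cells/ml in RPMI in polystyrene microtiter wells and grown 48 h at 37°C in a moist chamber. Washed once and drug added to the same well (twofold dilutions, 1,024 to 0.0313 µg/ml) for 48 h at 37°C (caspofungin 24 h). Read-out: XTT/menadione reduction at 490 nm.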

Candida albicans [7] = experiment: Antimicrobial activity against Candida albicans SC5314 at planktonic cell density of 10^8 cells/ml after 48 hrs by XTT assay; conditions: SC5314, 48 h; method in brief: as §2
Candida albicans [8] = experiment: Antimicrobial activity against Candida albicans SC5314 dissociated biofilms at cell density of 10^3 cells/ml after 48 hrs by XTT assay; conditions: SC5314, 48 h; method in brief: as §1
Candida albicans [9] = experiment: Antimicrobial activity against Candida albicans GDH2346 at planktonic cell density of 10^3 cells/ml after 48 hrs by XTT assay; conditions: GDH2346, 48 h; method in brief: as §2
Candida albicans [10] = experiment: Antimicrobial activity against Candida albicans GDH2346 dissociated biofilms at cell density of 10^8 cells/ml after 48 hrs by XTT assay; conditions: GDH2346, 48 h; method in brief: as §1
Candida albicans [11] = experiment: Antimicrobial activity against Candida albicans SC5314 dissociated biofilms at cell density of 10^8 cells/ml after 48 hrs by XTT assay; conditions: SC5314, 48 h; method in brief: as §1
Candida albicans [12] = experiment: Antimicrobial activity against Candida albicans SC5314 at planktonic cell density of 10^3 cells/ml after 48 hrs by XTT assay; conditions: SC5314, 48 h; method in brief: as §2
Candida albicans [13] = experiment: Antimicrobial activity against Cdr1, Cdr2 and Mdr1 deficient Candida albicans DSY1050 dissociated biofilms at cell density of 10^8 cells/ml after 48 hrs by XTT assay; conditions: DSY1050, 48 h; method in brief: as §1
Candida albicans [14] = experiment: Antimicrobial activity against Chk1 deficient Candida albicans CHK21 at planktonic cell density of 10^3 cells/ml after 48 hrs by XTT assay; conditions: CHK21, 48 h; method in brief: as §2
Candida albicans [15] = experiment: Antimicrobial activity against Chk1 deficient Candida albicans CHK21 dissociated biofilms at cell density of 10^8 cells/ml after 48 hrs by XTT assay; conditions: CHK21, 48 h; method in brief: as §1
Candida albicans [16] = experiment: Antimicrobial activity against Cdr1, Cdr2 and Mdr1 deficient Candida albicans DSY1050 dissociated biofilms at cell density of 10^3 cells/ml after 48 hrs by XTT assay; conditions: DSY1050, 48 h; method in brief: as §1
Candida albicans [17] = experiment: Antimicrobial activity against Candida albicans FH1 dissociated biofilms at cell density of 10^3 cells/ml after 48 hrs by XTT assay; conditions: FH1, 48 h; method in brief: as §1
Candida albicans [18] = experiment: Antimicrobial activity against Chk1 deficient Candida albicans CHK21 intact biofilms after 48 hrs by XTT assay; conditions: CHK21, 48 h; method in brief: as §3
Candida albicans [19] = experiment: Antimicrobial activity against Cdr1, Cdr2 and Mdr1 deficient Candida albicans DSY1050 at planktonic cell density of 10^8 cells/ml after 48 hrs by XTT assay; conditions: DSY1050, 48 h; method in brief: as §2
Candida albicans [20] = experiment: Antimicrobial activity against Chk1 deficient Candida albicans CHK21 dissociated biofilms at cell density of 10^3 cells/ml after 48 hrs by XTT assay; conditions: CHK21, 48 h; method in brief: as §1
Candida albicans [21] = experiment: Antimicrobial activity against fluconazole-resistant Candida albicans FH5 at planktonic cell density of 10^8 cells/ml after 48 hrs by XTT assay; conditions: FH5, 48 h; method in brief: as §2
Candida albicans [22] = experiment: Antimicrobial activity against Candida albicans FH1 at planktonic cell density of 10^3 cells/ml after 48 hrs by XTT assay; conditions: FH1, 48 h; method in brief: as §2
Candida albicans [23] = experiment: Antimicrobial activity against fluconazole-resistant Candida albicans FH5 dissociated biofilms at cell density of 10^8 cells/ml after 48 hrs by XTT assay; conditions: FH5, 48 h; method in brief: as §1
Candida albicans [24] = experiment: Antimicrobial activity against Candida albicans GDH2346 dissociated biofilms at cell density of 10^3 cells/ml after 48 hrs by XTT assay; conditions: GDH2346, 48 h; method in brief: as §1
Candida albicans [25] = experiment: Antimicrobial activity against Candida albicans GDH2346 intact biofilms after 48 hrs by XTT assay; conditions: GDH2346, 48 h; method in brief: as §3
Candida albicans [26] = experiment: Antimicrobial activity against fluconazole-resistant Candida albicans FH5 intact biofilms after 48 hrs by XTT assay; conditions: FH5, 48 h; method in brief: as §3
Candida albicans [27] = experiment: Antimicrobial activity against Candida albicans FH1 at planktonic cell density of 10^8 cells/ml after 48 hrs by XTT assay; conditions: FH1, 48 h; method in brief: as §2
Candida albicans [28] = experiment: Antimicrobial activity against Candida albicans FH1 intact biofilms after 48 hrs by XTT assay; conditions: FH1, 48 h; method in brief: as §3
Candida albicans [29] = experiment: Antimicrobial activity against Cdr1, Cdr2 and Mdr1 deficient Candida albicans DSY1050 intact biofilms after 48 hrs by XTT assay; conditions: DSY1050, 48 h; method in brief: as §3
Candida albicans [30] = experiment: Antimicrobial activity against fluconazole-resistant Candida albicans FH5 dissociated biofilms at cell density of 10^3 cells/ml after 48 hrs by XTT assay; conditions: FH5, 48 h; method in brief: as §1

SMILES: CC(=O)N1CCN(c2ccc(OC[C@H]3CO[C@](Cn4ccnc4)(c4ccc(Cl)cc4Cl)O3)cc2)CC1 [KETOCONAZOLE]
- MIC80 (Candida albicans [1]): > 512 µg/mL
- MIC80 (Candida albicans [2]): > 512 µg/mL
- MIC80 (Candida albicans [3]): 64 µg/mL (≈ 120 µM)
- MIC80 (Candida albicans [4]): > 64 µg/mL
- MIC80 (Candida albicans [5]): 0.25 µg/mL (≈ 0.47 µM)
- MIC80 (Candida albicans [6]): > 512 µg/mL
- MIC80 (Candida albicans [7]): > 512 µg/mL
- MIC80 (Candida albicans [8]): 0.5 µg/mL (≈ 0.941 µM)
- MIC80 (Candida albicans [9]): 0.25 µg/mL (≈ 0.47 µM)
- MIC80 (Candida albicans [10]): > 64 µg/mL
- MIC80 (Candida albicans [11]): > 512 µg/mL
- MIC80 (Candida albicans [12]): 0.125 µg/mL (≈ 0.235 µM)
- MIC80 (Candida albicans [13]): > 64 µg/mL
- MIC80 (Candida albicans [14]): 0.125 µg/mL (≈ 0.235 µM)
- MIC80 (Candida albicans [15]): > 64 µg/mL
- MIC80 (Candida albicans [16]): 0.125 µg/mL (≈ 0.235 µM)
- MIC80 (Candida albicans [17]): 4 µg/mL (≈ 7.53 µM)
- MIC80 (Candida albicans [18]): > 64 µg/mL
- MIC80 (Candida albicans [19]): > 256 µg/mL
- MIC80 (Candida albicans [20]): 0.125 µg/mL (≈ 0.235 µM)
- MIC80 (Candida albicans [21]): > 256 µg/mL
- MIC80 (Candida albicans [22]): 4 µg/mL (≈ 7.53 µM)
- MIC80 (Candida albicans [23]): > 512 µg/mL
- MIC80 (Candida albicans [24]): 0.125 µg/mL (≈ 0.235 µM)
- MIC80 (Candida albicans [25]): > 512 µg/mL
- MIC80 (Candida albicans [26]): > 512 µg/mL
- MIC80 (Candida albicans [27]): > 512 µg/mL
- MIC80 (Candida albicans [28]): > 512 µg/mL
- MIC80 (Candida albicans [29]): > 64 µg/mL
- MIC80 (Candida albicans [30]): 64 µg/mL (≈ 120 µM)
